Values after ≈ are worked out from the molar mass of the structure shown.
Legend:
[1] = system: Enterococcus faecium; test: Antibacterial activity against Enterococcus faecium NCTC 7171 by broth microdilution method; format: functional
How it was run: (§1)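 MIC90 (µM) by broth microdilution in Mueller-Hinton broth No.2 (MHII) following CLSI guidelines. End point read visually. Each compound tested in triplicate.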

[2] = system: Escherichia coli; test: Antibacterial activity against Escherichia coli X580 at 0.33 ug/mL after 24 hrs by agar well diffusion method; details: X580, 24 h, read-out: DIZ
[3] = system: Pseudomonas aeruginosa; test: microbe, parasite or virus in culture; details: K799/61, 24 h, read-out: DIZ
[4] = system: Staphylococcus aureus; test: microbe, parasite or virus in culture; details: SG 511, 24 h, read-out: DIZ
[5] = system: Micrococcus luteus; test: Antibacterial activity against Micrococcus luteus ATCC 10240 assessed as unclear inhibition zone at 5 ug/mL after 24 hrs by agar well diffusion method; format: functional; details: ATCC 10240, 24 h, read-out: DIZ
How it was run: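 Agar well diffusion with ciprofloxacin dissolved in H2O, tested at 5, 1.66 or […]. Solution was loaded into 9 mm wells in nutrient agar or Mueller Hinton II agar. Inhibition zones were read after 24 h at 37 °C. A zone was scored as P when unclear, with many colonies inside.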

[6] = system: Klebsiella pneumoniae; test: Antibacterial activity against Klebsiella pneumoniae ATCC 700603 by broth microdilution method; format: functional; how it was run: as §1
[7] = system: Pseudomonas aeruginosa; test: microbe, parasite or virus in culture; details: K799/61, 24 h, read-out: DIZ; remark: listed apart in the source
[8] = system: Acinetobacter baumannii; test: Antibacterial activity against Acinetobacter baumannii ATCC 17961 by broth microdilution method; format: functional; how it was run: as §1
[9] = system: Klebsiella aerogenes; test: Antibacterial activity against Enterobacter aerogenes ATCC 35029 by broth microdilution method; format: functional; how it was run: as §1
[10] = system: Bacillus subtilis; test: microbe, parasite or virus in culture; details: ATCC 6633, 24 h, read-out: DIZ
[11] = system: Escherichia coli; test: Antibacterial activity against Escherichia coli ATCC 25922 by broth microdilution method; format: functional; how it was run: as §1
[12] = system: Pseudomonas aeruginosa; test: Antibacterial activity against Pseudomonas aeruginosa ATCC 27853 by broth microdilution method; format: functional; how it was run: as §1
[13] = system: Pseudomonas aeruginosa; test: microbe, parasite or virus in culture; details: K799, 24 h, read-out: DIZ
[14] = system: Bacillus subtilis; test: Antibacterial activity against Bacillus subtilis ATCC 6633 at 50 uL of 0.2 mM solution of compound dissolved in 1:9 DMSO/MeOH measured after 24 hrs by agar well diffusion method; format: functional
How it was run: (§2)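 Agar well diffusion. 50 µL of a 0.2 mM solution in 1:9 DMSO/MeOH was filled into 9 mm wells in nutrient agar or Mueller Hinton II agar. Plates were incubated 24 h at 37 °C before inhibition zones were read. Zones were scored as partially clear (p, colonies in zone) or unclear (P, many colonies in zone).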

[15] = system: Pseudomonas aeruginosa; test: Antibacterial activity against wild type Pseudomonas aeruginosa K799 at 50 uL of 0.2 mM solution of compound dissolved in 1:9 DMSO/MeOH measured after 24 hrs by agar well diffusion method; format: functional; how it was run: as §2
[16] = system: Pseudomonas aeruginosa; test: Antibacterial activity against Pseudomonas aeruginosa K799/61 at 50 uL of 0.2 mM solution of compound dissolved in 1:9 DMSO/MeOH measured after 24 hrs by agar well diffusion method; format: functional; how it was run: as §2
[17] = system: Micrococcus luteus; test: Antibacterial activity against Micrococcus luteus ATCC 10240 at 50 uL of 0.2 mM solution of compound dissolved in 1:9 DMSO/MeOH measured after 24 hrs by agar well diffusion method; format: functional; how it was run: as §2
[18] = system: Staphylococcus aureus; test: Antibacterial activity against Staphylococcus aureus SG 511 at 50 uL of 0.2 mM solution of compound dissolved in 1:9 DMSO/MeOH measured after 24 hrs by agar well diffusion method; format: functional; how it was run: as §2
[19] = system: Escherichia coli; test: Antibacterial activity against Escherichia coli X580 at 50 uL of 0.2 mM solution of compound dissolved in 1:9 DMSO/MeOH measured after 24 hrs by agar well diffusion method; format: functional; how it was run: as §2
[20] = system: Pseudomonas aeruginosa; test: Antibacterial activity against Pseudomonas aeruginosa K799/61 assessed as unclear inhibition zone at 50 uL of 0.2 mM solution of compound dissolved in 1:9 DMSO/MeOH measured after 24 hrs by agar well diffusion method; format: functional; how it was run: as §2
[21] = system: Escherichia coli; test: Antibacterial activity against Escherichia coli X580 assessed as partially clear inhibition zone at 50 uL of 0.2 mM solution of compound dissolved in 1:9 DMSO/MeOH measured after 24 hrs by agar well diffusion method; format: functional; how it was run: as §2
[22] = system: Staphylococcus aureus; test: Antibacterial activity against Staphylococcus aureus ATCC 29213 by broth microdilution method; format: functional; how it was run: as §1
[23] = system: Pseudomonas aeruginosa; test: Antibacterial activity against Pseudomonas aeruginosa K799/61 assessed as partially clear inhibition zone at 50 uL of 0.2 mM solution of compound dissolved in 1:9 DMSO/MeOH measured after 24 hrs by agar well diffusion method; format: functional; how it was run: as §2

Compound	MIC90 [1] [µM]	MIC90 [6] [µM]	MIC90 [8] [µM]	MIC90 [9] [µM]	MIC90 [11] [µM]	MIC90 [12] [µM]	diameter of the inhibition zone (DIZ) [14] [mm]	diameter of the inhibition zone (DIZ) [15] [mm]	diameter of the inhibition zone (DIZ) [16] [mm]	diameter of the inhibition zone (DIZ) [17] [mm]	diameter of the inhibition zone (DIZ) [18] [mm]	diameter of the inhibition zone (DIZ) [19] [mm]	other results
O=C(O)c1cn(C2CC2)c2cc(N3CCNCC3)c(F)cc2c1=O [CIPROFLOXACIN]	8 (≈ 2.65 µg/mL)	0.25 (≈ 0.0828 µg/mL)	0.25 (≈ 0.0828 µg/mL)	< 0.015	< 0.015	0.25 (≈ 0.0828 µg/mL)	–	–	–	–	–	–	zone of inhibition at 0.33 µg/mL [2]: 31 mm; zone of inhibition at 1.66 µg/mL [3]: 32 mm; zone of inhibition at 5 µg/mL [4]: 28 mm; zone of inhibition at 5 µg/mL [5]: 12 mm; zone of inhibition at 1.66 µg/mL [7]: 24 mm; zone of inhibition at 1.66 µg/mL [10]: 28 mm; zone of inhibition at 1.66 µg/mL [13]: 21 mm
CC(=O)N(O)CCCCCNC(=O)CCC(=O)N(O)CCCCCNC(=O)CCC(=O)N(O)CCCCCNC(=O)CCC(=O)Oc1c(C)cc(OP(=O)(O)O)c(C(C)(C)CC(=O)N2CCN(c3cc4c(cc3F)c(=O)c(C(=O)O)cn4C3CC3)CC2)c1C	–	–	–	–	–	–	0	0	0	0	0	21	–
CC(=O)N(O)CCCCCNC(=O)CCC(=O)N(O)CCCCCNC(=O)CCC(=O)N(O)CCCCCNC(=O)CCC(=O)N1CCN(c2cc3c(cc2F)c(=O)c(C(=O)O)cn3C2CC2)CC1	–	–	–	–	–	–	21	0	–	0	18	30	diameter of the inhibition zone (DIZ) [20]: 26 mm; diameter of the inhibition zone (DIZ) [21]: 33 mm
CC(=O)N(O)CCCCCNC(=O)CCC(=O)N(O)CCCCCNC(=O)CCC(=O)N(O)CCCCCNC(=O)CCC(=O)Oc1cc(C)cc(C)c1C(C)(C)CC(=O)N1CCN(c2cc3c(cc2F)c(=O)c(C(=O)O)cn3C2CC2)CC1	> 128	16 (≈ 18.9 µg/mL)	8 (≈ 9.43 µg/mL)	1 (≈ 1.18 µg/mL)	1 (≈ 1.18 µg/mL)	8 (≈ 9.43 µg/mL)	26	26	27	0	16	29	MIC90 [22]: 32 µM (≈ 37.7 µg/mL); diameter of the inhibition zone (DIZ) [23]: 37 mm

Reference: ChEMBL document CHEMBL2034825, “Chemical syntheses and in vitro antibacterial activity of two desferrioxamine B-ciprofloxacin conjugates with potential esterase and phosphatase triggered drug release linkers” (2012)
